Consider 2 substances from PMC6014630 (Tuberculosis (Edinburgh, Scotland), 2018).

Test [1] deals with human neutrophils, monocytes and lymphocytes. In kind it is cell-based.
Test [2] has as its system lung cell populations of TDM-challenged C57BL/6 mice. The test can be described thus: In vivo cellular specificity of cFLFLFK-PEG12-Cy3 in TDM-challenged mouse lung. The settings on record: 50 µg i.v., 4 h circulation, 5 days after TDM; flow cytometry, n=3. In short, it runs like this:
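Female C57BL/6 mice (8 weeks, 18–20 g) received 100 µg TDM i.v. Five days later they got 50 µg Cy3-labelled test compound i.v. (n=3) or PBS (n=2). Lungs were digested 4 h later, and cells (2×10^6/mL in HBSS+) were live/dead stained 30 min on ice. They were blocked 30 min (40% mouse serum), plated at 1×10^6/well and mAb-stained. Flow cytometry acquired 100,000 live events. Gated populations were CD11b+Ly6G+, CD3+, CD11c+CD11b-, CD11b+CD11c+, CD11b+CD11c- and marker-negative. Each population's share of total Cy3 signal was pooled across mice.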

Test [3] concerns C57BL/6 mouse lung. The test can be described thus: TDM-induced lung granulomatous inflammation in mice. The format is in vivo. In short, it runs like this: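 TDM was given via tail vein as an oil-in-water emulsion (100 µL, 100 µg), or vehicle alone. Day-5 lungs were H&E-stained for light microscopy (histology mice 6 weeks old). Flow cytometry used five TDM-treated mice (female, 8 weeks) with live/dead staining and mAb gating: CD11b+Ly6G+ neutrophils, CD3+ lymphocytes, CD11c+CD11b- alveolar macrophages, CD11b+CD11c+ macrophages/dendritic cells, CD11b+CD11c- monocytes/immature macrophages. Values are percentages of all living cells.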

Setting [4] is: five TDM-administered mice, day 5.

On to cFLFLFK-PEG12-Cy3, for which, in test [1], the “Cy3 MFI on neutrophils compared with monocytes and lymphocytes” value is “significantly higher”; the “Dose dependence of binding to neutrophils, monocytes and lymphocytes” value is “Dose-dependent binding was observed on all cell types”. Also, the “Targeting of lymphocytes and other (antibody-negative) cells in the lung” value in test [2] was “not targeted”.
Take trehalose dimycolate [TDM]: the “Lung histology (H&E)” value in test [3] (100 µg TDM i.v., day 5, versus vehicle emulsion) is listed as “patchy regions of granulomatous inflammation were observed”. Moreover, in test [3] (100 µg TDM i.v., day 5, flow cytometry), the “Change in lung frequency of CD3+ lymphocytes” value was “unchanged”. Further, the “Frequency increase of lung neutrophils compared to vehicle-injected mice” value in test [3] (100 µg TDM i.v., day 5, flow cytometry, data not shown) is recorded as 9.1% ± 6.4%. Also, in test [3] (setting [4]), the “Percentage of alveolar macrophages relative to all living lung cells” value was 6.3% ± 1.7%, the “Percentage of immature macrophages/monocytes relative to all living lung cells” value is reported as 20.1% ± 3.1%, the “Percentage of lymphocytes relative to all living lung cells” value is on record as 10.7% ± 2.5% and the “Percentage of macrophages/dendritic cells relative to all living lung cells” value was 17.7% ± 7.7%. The “Percentage of neutrophils relative to all living lung cells” value in test [3] (setting [4]) is given as 9.2% ± 3.7%.
